Measured values of several laboratories.
Protocols differ between the studies behind these lines. Converted amounts (≈) assume the structure as drawn.

SMILES | test | test system | conditions | measurement | value
CC1(F)CN(C(=O)Cn2c(=O)c(C(=O)NCc3ccc(Cl)cc3)cc3nc(N4CCN(CC(=O)O)C4=O)cnc32)C1 |  | aqueous buffer | 24 h, pH 7.4, 37 °C | thermodynamic solubility | 5660 µM
CCn1cc(C2CC2)c2c(Cc3cnc(C(F)(F)F)c(Cl)c3)n(C)nc2c1=O | nephelometry | aqueous buffer | 30 min, pH 6.5 | kinetic solubility | 50 to 100 µM (≈ 20.5 to 41.1 µg/mL)
CCNC(=O)c1cnn(-c2ccc(-n3ccc(Cl)c(Cl)c3=O)cc2)c1C(F)(F)F |  | PBS | 24 h, pH 7.4 | kinetic solubility | 0.2 µM (≈ 0.089 µg/mL)
O=C(O)c1cn(-c2ccc(-c3ccc(C(=O)N4CCNCC4)cc3)cc2)cc(O)c1=O |  | aqueous buffer | pH 7.4 | kinetic solubility | 290 µM (≈ 122 µg/mL)
Cc1cc(C#N)cc(C)c1Oc1nc(Nc2ccc(C#N)cc2)nc(N)c1Br |  | FaSSIF | 24 h, pH 6.5 | thermodynamic solubility | 0.52 µg/mL
CCn1cc(C2CC2)c2c(Cc3ccc(C(F)(F)F)c(F)c3)n(C)nc2c1=O | nephelometry | aqueous buffer | 30 min, pH 6.5 | kinetic solubility | 16 to 32 µM (≈ 6.29 to 12.6 µg/mL)
CCNCc1cnn(-c2ccc(-n3ccc(Cl)c(Cl)c3=O)cc2)c1C(F)(F)F |  | PBS | 24 h, pH 7.4 | kinetic solubility | 144 µM (≈ 62.1 µg/mL)
C[C@H]1COC2=C1C(=O)C(=O)c1c2ccc2c1CCCC2(C)C |  | PBS | 24 h, pH 7.4, 25 °C | thermodynamic solubility | 18.3 µg/mL
CN(C)C(=O)CN1CCN(c2cnc3c(cc(C(=O)NCc4ccc(Cl)cc4)c(=O)n3CC(=O)N3CC(C)(F)C3)n2)C1=O |  | aqueous buffer | 24 h, pH 7.4, 37 °C | thermodynamic solubility | < 1.56 µM
CCn1cc(C2CC2)c2c(Cc3ccc(C(F)(F)F)nc3)n(C)nc2c1=O | nephelometry | aqueous buffer | 30 min, pH 6.5 | kinetic solubility | 130 to 260 µM (≈ 48.9 to 97.9 µg/mL)
CC1(F)CN(C(=O)Cn2c(=O)c(C(=O)NCc3ccc(Cl)cc3)cc3nccnc32)C1 |  | aqueous buffer | 24 h, pH 7.4, 37 °C | thermodynamic solubility | 52.6 µM
Cn1nc2c(=O)n(C3CC3)ccc2c1[C@](C)(O)c1cnc(C(F)(F)F)c(Cl)c1 | nephelometry | aqueous buffer | 30 min, pH 6.5 | kinetic solubility | 80 to 160 µM (≈ 33 to 66 µg/mL)
N#C/C(=C\c1c[nH]nc1-c1cccc(Br)c1)C(=O)O |  | PBS | 24 h, pH 7.4 | kinetic solubility | 0.1 µM (≈ 0.0318 µg/mL)
Cn1cncc1[C@@](N)(c1ccc(Cl)cc1)c1ccc2c(c1)c(-c1cccc(Cl)c1)cc(=O)n2C |  | FeSSIF | pH 5, 37 °C | solubility | 448 µg/mL (≈ 915 µM)
CC[C@@](N)(c1cnc(C(F)(F)F)c(Cl)c1)c1c2ncn(C3CC3)c(=O)c2nn1C | nephelometry | aqueous buffer | 30 min, pH 6.5 | kinetic solubility | 80 to 160 µM (≈ 34.1 to 68.3 µg/mL)
